ChEMBL document CHEMBL5724801, “EUbOPEN Chemogenomics Library - Multiplex” (2024)
“And” between values parts separate entries of the source, which are not always exact repeats. Identical values can stand only once.

Test system: Fibroblast
Experiment: Multiplex assay against human fibroblast
Type: toxicity, cell-based
Summary of the method: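 Live cells carried four stains from seeding: Hoechst33342, BioTracker Green Microtubule Cytoskeleton Dye, MitoTracker Red and Annexin V Alexa Fluor 680. They were imaged on a CQ1 microscope at 37°C and 5% CO2 after compound addition. Using CellPathfinder machine-learning gating, cells were split into Hoechst high-intensity objects or normal cells, normal cells into healthy, pyknosed or fragmented nuclei, and pyknosed cells into mitotic or apoptotic; tubulin, mitochondrial-mass and membrane-permeability phenotypes are per cents of healthy-nucleus cells.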

[1] = 12 h, 1 µM, compound concentration 1 uM
[2] = 12 h, 10 µM, compound concentration 10 uM
[3] = 24 h, 1 µM, compound concentration 1 uM
[4] = 24 h, 10 µM, compound concentration 10 uM
[5] = 48 h, 1 µM, compound concentration 1 uM
[6] = 48 h, 10 µM, compound concentration 10 uM

In the case of `Cc1cccc(F)c1C(=O)Nc1cnc(-c2cc3c(cc2Cl)OC(F)(F)O3)cn1` [ZEGOCRACTIN], the “Population Apoptotic (%)” value [1] is reported as 6.56% and 18.18%, the “Population Fragmented Nuclei (%)” value [1] is reported as 12.97% and 3.23% and the “Population Healthy Nuclei (%)” value [1] is reported as 61.51% and 79.03%. The “Population Hoechst High Intensity Objects (%)” value [1] was 0%, the “Population Membrane Permeable-Phenotype (%)” value [1] was 2.04% and the “Population Mitochondria Different-Phenotype (%)” value [1] was 8.16%. For the same molecule, the “Population Mitotic Cells (%)” value [1] was 93.44% and 81.82%, the “Population Normal (%)” value [1] was 100% and the “Population Pyknosed Nuclei (%)” value [1] was 25.52% and 17.74%. For the same molecule, the “Population Tubulin-Different-Phenotype (%)” value [1] was 17.01% and 13.61%, the “Total Cell Count” value [1] was 239 and 186 and the “Population Apoptotic (%)” value [2] was 8.93% and 22.86%. The “Population Fragmented Nuclei (%)” value [2] was 13.11% and 8.77%, the “Population Healthy Nuclei (%)” value [2] was 56.28% and 70.76% and the “Population Hoechst High Intensity Objects (%)” value [2] was 0%. For the same molecule, the “Population Membrane Permeable-Phenotype (%)” value [2] was 3.88% and 4.96%, the “Population Mitochondria Different-Phenotype (%)” value [2] was 17.48% and 19.01% and the “Population Mitotic Cells (%)” value [2] was 91.07% and 77.14%. For the same molecule, the “Population Normal (%)” value [2] was 100%, the “Population Pyknosed Nuclei (%)” value [2] was 30.6% and 20.47% and the “Population Tubulin-Different-Phenotype (%)” value [2] was 24.27% and 42.15%. For the same molecule, the “Total Cell Count” value [2] was 183 and 171, the “Population Apoptotic (%)” value [3] was 11.11% and 9.52% and the “Population Fragmented Nuclei (%)” value [3] was 9.33% and 2.59%. For the same molecule, the “Population Healthy Nuclei (%)” value [3] was 73.88% and 86.53%, the “Population Hoechst High Intensity Objects (%)” value [3] was 0% and the “Population Membrane Permeable-Phenotype (%)” value [3] was 3.54% and 0%. The “Population Mitochondria Different-Phenotype (%)” value [3] was 7.07% and 6.59%, the “Population Mitotic Cells (%)” value [3] was 88.89% and 90.48% and the “Population Normal (%)” value [3] was 100%. The “Population Pyknosed Nuclei (%)” value [3] was 16.79% and 10.88%, the “Population Tubulin-Different-Phenotype (%)” value [3] was 14.65% and 11.38% and the “Total Cell Count” value [3] was 268 and 193. For the same molecule, the “Population Apoptotic (%)” value [4] was 7.81% and 17.65%, the “Population Fragmented Nuclei (%)” value [4] was 13% and 8.14% and the “Population Healthy Nuclei (%)” value [4] was 55% and 72.09%. The “Population Hoechst High Intensity Objects (%)” value [4] was 0%, the “Population Membrane Permeable-Phenotype (%)” value [4] was 3.64% and 1.61% and the “Population Mitochondria Different-Phenotype (%)” value [4] was 14.55% and 32.26%. The “Population Mitotic Cells (%)” value [4] was 92.19% and 82.35%, the “Population Normal (%)” value [4] was 100% and the “Population Pyknosed Nuclei (%)” value [4] was 32% and 19.77%. For the same molecule, the “Population Tubulin-Different-Phenotype (%)” value [4] was 37.27% and 46.77%, the “Total Cell Count” value [4] was 200 and 172 and the “Population Apoptotic (%)” value [5] was 15% and 35%. The “Population Fragmented Nuclei (%)” value [5] was 9.76% and 3.2%, the “Population Healthy Nuclei (%)” value [5] was 83.28% and 87.67% and the “Population Hoechst High Intensity Objects (%)” value [5] was 0%. The “Population Membrane Permeable-Phenotype (%)” value [5] was 1.26% and 2.6%, the “Population Mitochondria Different-Phenotype (%)” value [5] was 9.62% and 2.6% and the “Population Mitotic Cells (%)” value [5] was 85% and 65%. For the same molecule, the “Population Normal (%)” value [5] was 100%, the “Population Pyknosed Nuclei (%)” value [5] was 6.97% and 9.13% and the “Population Tubulin-Different-Phenotype (%)” value [5] was 8.79% and 19.79%. For the same molecule, the “Total Cell Count” value [5] was 287 and 219, the “Population Apoptotic (%)” value [6] was 15% and 9.52% and the “Population Fragmented Nuclei (%)” value [6] was 10.91% and 9.6%. The “Population Healthy Nuclei (%)” value [6] was 70.91% and 78.53%, the “Population Hoechst High Intensity Objects (%)” value [6] was 0% and the “Population Membrane Permeable-Phenotype (%)” value [6] was 0.64% and 4.32%. For the same molecule, the “Population Mitochondria Different-Phenotype (%)” value [6] was 20.51% and 13.67%, the “Population Mitotic Cells (%)” value [6] was 85% and 90.48% and the “Population Normal (%)” value [6] was 100%. For the same molecule, the “Population Pyknosed Nuclei (%)” value [6] was 18.18% and 11.86%, the “Population Tubulin-Different-Phenotype (%)” value [6] was 28.21% and 56.83% and the “Total Cell Count” value [6] was 220 and 177.
For `CC(=O)O[C@H]1C(=O)[C@@]2(C)[C@H]([C@H](OC(=O)c3ccccc3)[C@]3(O)C[C@H](OC(=O)[C@H](O)[C@@H](NC(=O)c4ccccc4)c4ccccc4)C(C)=C1C3(C)C)[C@]1(OC(C)=O)CO[C@@H]1C[C@@H]2O` [PACLITAXEL], the “Population Apoptotic (%)” value [2] was 65% and 39%, the “Population Fragmented Nuclei (%)” value [2] was 19% and 34% and the “Population Healthy Nuclei (%)” value [2] was 63% and 39%. The “Population Hoechst High Intensity Objects (%)” value [2] was 5% and 1%, the “Population Membrane Permeable-Phenotype (%)” value [2] was 0% and 6% and the “Population Mitochondria Different-Phenotype (%)” value [2] was 10% and 13%. For the same molecule, the “Population Mitotic Cells (%)” value [2] was 34% and 60%, the “Population Normal (%)” value [2] was 94% and 98% and the “Population Pyknosed Nuclei (%)” value [2] was 16% and 25%. For the same molecule, the “Population Tubulin-Different-Phenotype (%)” value [2] was 17% and 44%, the “Total Cell Count” value [2] was 167 and 111 and the “Population Apoptotic (%)” value [4] was 70% and 30%. The “Population Fragmented Nuclei (%)” value [4] was 19% and 36%, the “Population Healthy Nuclei (%)” value [4] was 63% and 45% and the “Population Hoechst High Intensity Objects (%)” value [4] was 1% and 2%. The “Population Membrane Permeable-Phenotype (%)” value [4] was 0% and 6%, the “Population Mitochondria Different-Phenotype (%)” value [4] was 9% and 10% and the “Population Mitotic Cells (%)” value [4] was 29% and 70%. For the same molecule, the “Population Normal (%)” value [4] was 98% and 97%, the “Population Pyknosed Nuclei (%)” value [4] was 16% and 18% and the “Total Cell Count” value [4] was 164 and 114. For the same molecule, the “Population Apoptotic (%)” value [6] was 76% and 54%, the “Population Fragmented Nuclei (%)” value [6] was 31% and 48% and the “Population Healthy Nuclei (%)” value [6] was 50% and 42%. For the same molecule, the “Population Hoechst High Intensity Objects (%)” value [6] was 4% and 0%, the “Population Membrane Permeable-Phenotype (%)” value [6] was 0% and 3% and the “Population Mitochondria Different-Phenotype (%)” value [6] was 16% and 9%. The “Population Mitotic Cells (%)” value [6] was 23% and 45%, the “Population Normal (%)” value [6] was 95% and 100% and the “Population Pyknosed Nuclei (%)” value [6] was 17% and 8%. The “Population Tubulin-Different-Phenotype (%)” value [6] was 20% and 40% and the “Total Cell Count” value [6] was 177 and 129.
For `C[C@H](C[C@H](N)C(=O)O)C(=O)O` [2S,4R-4-METHYLGLUTAMATE], the “Population Apoptotic (%)” value [1] was 17.14% and 40%, the “Population Fragmented Nuclei (%)” value [1] was 10.46% and 7.78% and the “Population Healthy Nuclei (%)” value [1] was 66.67% and 77.25%. For the same molecule, the “Population Hoechst High Intensity Objects (%)” value [1] was 0%, the “Population Membrane Permeable-Phenotype (%)” value [1] was 1.96% and 3.1% and the “Population Mitochondria Different-Phenotype (%)” value [1] was 8.82% and 6.98%. For the same molecule, the “Population Mitotic Cells (%)” value [1] was 82.86% and 60%, the “Population Normal (%)” value [1] was 100% and the “Population Pyknosed Nuclei (%)” value [1] was 22.88% and 14.97%. For the same molecule, the “Population Tubulin-Different-Phenotype (%)” value [1] was 9.8% and 13.95%, the “Total Cell Count” value [1] was 153 and 167 and the “Population Apoptotic (%)” value [2] was 12.5% and 8.57%. For the same molecule, the “Population Fragmented Nuclei (%)” value [2] was 12.57% and 5.6%, the “Population Healthy Nuclei (%)” value [2] was 64.57% and 79.31% and the “Population Hoechst High Intensity Objects (%)” value [2] was 0%. For the same molecule, the “Population Mitochondria Different-Phenotype (%)” value [2] was 11.5% and 11.96%, the “Population Mitotic Cells (%)” value [2] was 87.5% and 91.43% and the “Population Normal (%)” value [2] was 100%. For the same molecule, the “Population Pyknosed Nuclei (%)” value [2] was 22.86% and 15.09%, the “Population Tubulin-Different-Phenotype (%)” value [2] was 17.7% and 19.02% and the “Total Cell Count” value [2] was 175 and 232. The “Population Fragmented Nuclei (%)” value [3] was 9.47% and 7.6%, the “Population Healthy Nuclei (%)” value [3] was 73.16% and 83.04% and the “Population Hoechst High Intensity Objects (%)” value [3] was 0%. For the same molecule, the “Population Membrane Permeable-Phenotype (%)” value [3] was 3.6% and 1.41%, the “Population Mitochondria Different-Phenotype (%)” value [3] was 2.16% and 9.86% and the “Population Mitotic Cells (%)” value [3] was 90.91% and 68.75%. The “Population Normal (%)” value [3] was 100%, the “Population Pyknosed Nuclei (%)” value [3] was 17.37% and 9.36% and the “Population Tubulin-Different-Phenotype (%)” value [3] was 12.95% and 10.56%. For the same molecule, the “Total Cell Count” value [3] was 190 and 171, the “Population Apoptotic (%)” value [4] was 19.35% and 15.79% and the “Population Fragmented Nuclei (%)” value [4] was 10.38% and 3.95%. For the same molecule, the “Population Healthy Nuclei (%)” value [4] was 72.68% and 87.72%, the “Population Hoechst High Intensity Objects (%)” value [4] was 0% and the “Population Membrane Permeable-Phenotype (%)” value [4] was 6.02% and 0%. For the same molecule, the “Population Mitochondria Different-Phenotype (%)” value [4] was 6.02% and 4.5%, the “Population Mitotic Cells (%)” value [4] was 80.65% and 84.21% and the “Population Normal (%)” value [4] was 100%. For the same molecule, the “Population Pyknosed Nuclei (%)” value [4] was 16.94% and 8.33%, the “Population Tubulin-Different-Phenotype (%)” value [4] was 18.05% and 14.5% and the “Total Cell Count” value [4] was 183 and 228. The “Population Apoptotic (%)” value [5] was 16.67% and 37.5%, the “Population Fragmented Nuclei (%)” value [5] was 6.91% and 10.23% and the “Population Healthy Nuclei (%)” value [5] was 84.79% and 85.23%. For the same molecule, the “Population Hoechst High Intensity Objects (%)” value [5] was 0%, the “Population Membrane Permeable-Phenotype (%)” value [5] was 1.63% and 1.33% and the “Population Mitotic Cells (%)” value [5] was 83.33% and 62.5%. For the same molecule, the “Population Normal (%)” value [5] was 100%, the “Population Pyknosed Nuclei (%)” value [5] was 8.29% and 4.55% and the “Population Tubulin-Different-Phenotype (%)” value [5] was 10.33% and 18%. The “Total Cell Count” value [5] was 217 and 176, the “Population Apoptotic (%)” value [6] was 28.57% and 21.43% and the “Population Fragmented Nuclei (%)” value [6] was 9.04% and 3.43%. The “Population Healthy Nuclei (%)” value [6] was 83.51% and 90.56%, the “Population Hoechst High Intensity Objects (%)” value [6] was 0% and the “Population Membrane Permeable-Phenotype (%)” value [6] was 0% and 2.37%. For the same molecule, the “Population Mitotic Cells (%)” value [6] was 71.43% and 78.57%, the “Population Normal (%)” value [6] was 100% and the “Population Pyknosed Nuclei (%)” value [6] was 7.45% and 6.01%. The “Population Tubulin-Different-Phenotype (%)” value [6] was 10.83% and 15.64% and the “Total Cell Count” value [6] was 188 and 233.
